pIC50: −log10 of the molar value.
Tests used:
[1] = Partition co-efficient, log P of the compound; assay type: physicochemical; conditions: octanol/water
[2] = Inhibition of soybean 15-lipoxygenase; design: species or system Glycine max
In short: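 Soybean 15-lipoxygenase (final 167 U/mL, kept on ice) in 0.2 M borate buffer pH 9.00 with linoleic acid (134 µM) substrate. Activity followed as absorbance increase at 234 nm from 30 to 90 s after enzyme addition. Compounds added in ethanol (final 1%); ethanol-only uninhibited controls measured at regular intervals. IC50 by linear interpolation between points around 50% activity.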

Structure (SMILES)	logP [1]	pIC50 [2]
Cc1nc(N2CCCC2)nc2c1Nc1ccccc1S2	2.49	4.32
Cc1nc(N2CCC(C)CC2)nc2c1Nc1ccccc1S2	2.98	4.12
CCN1CCN(c2nc(C)c3c(n2)Sc2ccccc2N3)CC1	2.19	4.47
Cc1nc(N2CCOCC2)nc2c1Nc1ccccc1S2	1.7	4.28
Cc1nc(N2CCC(O)CC2)nc2c1Nc1ccccc1S2	1.95	< 3.70
Cc1nc(N2CCN(c3ccccc3)CC2)nc2c1Nc1ccccc1S2	3.15	< 3.70
Cc1nc(N2CCCCC2)nc2c1Nc1ccccc1S2	2.74	4.24
Cc1nc(N2CCN(C)CC2)nc2c1Nc1ccccc1S2	1.95	4.74

Reference: ChEMBL document CHEMBL1142901, “Design and synthesis of pyrimido[4,5-b][1,4]benzothiazine derivatives, as potent 15-lipoxygenase inhibitors” (Bioorg Med Chem, 2007)
